pEC50: −log10 of the molar value.
What was measured:
Cytochrome P450 2D6 [1] = molecular target: T1, Cytochrome P450 2D6 (Homo sapiens, UniProt P10635); test: Inhibition of human CYP2D6; assay type: ADME
[2] = Half life in mouse at 3 mg/kg, iv and 10 mg/kg, po; conditions: in vivo
Mus musculus [3] = test: Inhibition of LPS-induced iNOS activation in BALB/c mouse assessed as plasma nitrate levels administered via oral gavage before LPS challenge measured after 6 to 8 hrs using 2,3-diaminonaphthalene by fluorescence assay; assay type: functional
Procedure, shortened: (§1)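 Male BALB/c mice dosed by oral gavage (90% PEG/5% Tween 80/5% PVP + 0.5% w/v CMC) immediately before LPS (10 mg/kg ip in 0.9% NaCl). Mice killed at 6 h. EDTA plasma analysed for nitrate and drug levels; nitrite measured by DAN fluorescence.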

Cytochrome P450 1A2 [4] = molecular target: T2, Cytochrome P450 1A2 (Homo sapiens, UniProt P05177); test: Inhibition of human CYP1A2; assay type: ADME
T2 sequence (P05177 whole entry): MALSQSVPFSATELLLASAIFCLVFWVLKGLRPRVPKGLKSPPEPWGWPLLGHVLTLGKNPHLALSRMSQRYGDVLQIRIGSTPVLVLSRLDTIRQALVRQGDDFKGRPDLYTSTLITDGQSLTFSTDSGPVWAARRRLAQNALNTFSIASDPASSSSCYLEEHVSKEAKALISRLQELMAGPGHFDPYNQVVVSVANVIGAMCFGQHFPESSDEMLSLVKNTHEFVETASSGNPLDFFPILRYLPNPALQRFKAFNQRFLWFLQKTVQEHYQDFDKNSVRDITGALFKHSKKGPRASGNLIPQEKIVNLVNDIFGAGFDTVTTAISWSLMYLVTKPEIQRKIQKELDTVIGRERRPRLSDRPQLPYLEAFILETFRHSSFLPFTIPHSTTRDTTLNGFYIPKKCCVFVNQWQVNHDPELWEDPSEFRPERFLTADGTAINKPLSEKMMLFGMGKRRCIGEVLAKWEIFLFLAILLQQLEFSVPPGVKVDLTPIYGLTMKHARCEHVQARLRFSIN

[5] = Cmax in mouse at 3 mg/kg, iv and 10 mg/kg, po; assay type: ADME, organism-based; conditions: in vivo
Nitric oxide synthase 1 = Nitric oxide synthase 1 (Homo sapiens, UniProt P29475); test: Inhibition of human nNOS expressed in HEK293 cells assessed as inhibition ionomycin induced nitric oxide production incubated for 24 hrs measured after 18 hrs of ionomycin challenge using 2,3-diaminonaphthalene by fluorescence assay; assay type: cell-based
Procedure, shortened: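 HEK293 cells transfected for 4 h at 37 °C with human nNOS (10 μg) or human eNOS (15 μg) plasmid (Fugene 6, 3:1). Cells replated at 5e5 cells/mL and dosed with compound at once; SEITU (100 μM final) as positive control. After 24 h, cells activated with A23187 (83 nM final) for eNOS or ionomycin (30 μM final) for nNOS. NO read 18 h later as nitrite-DAN fluorescence.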

Cytochrome P450 2D6 [6] = molecular target: T1, Cytochrome P450 2D6; test: Inhibition of human CYP2D6 at >100 uM; assay type: ADME
Cytochrome P450 2C19 [7] = molecular target: T3, Cytochrome P450 2C19 (Homo sapiens, UniProt P33261); test: Inhibition of human CYP2C19 at >38 uM; assay type: ADME
Mus musculus [8] = test: Antinociceptive activity against formalin-induced pain in mouse assessed as attenuation of nocifensive phase 2 behaviors during phase 2 (25 to 45 mins post formalin injection) administered via oral gavage 30 mins before to formalin challenge; assay type: functional
Procedure, shortened: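 Mice were given compound by oral gavage in PEG/Tween 80/PVP + CMC vehicle 30 min before 20 μL of 5% formalin was injected into the left hind paw. Paw flinching, licking and biting were timed in 5 min bins by a single observer. Read-out was time in nociceptive behaviour at 25-45 min. Mean ± SE, n = 5-6, one-way ANOVA with post hoc tests.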

Brain = test: Drug uptake in rat brain by microdialysis relative to compound plasma level; assay type: ADME, tissue-based; conditions: in vivo
Cytochrome P450 2C9 [9] = molecular target: T4, Cytochrome P450 2C9 (Homo sapiens, UniProt P11712); test: Inhibition of human CYP2C9; assay type: ADME
[10] = Volume of distribution at steady state in mouse at 3 mg/kg, iv and 10 mg/kg, po; assay type: ADME, organism-based; conditions: in vivo, read-out: Vdss
Liver = test: Half life in mouse liver microsomes assessed as formation of oxidation product and glucuronide conjugate; assay type: ADME, Microsome
Procedure, shortened: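 Mouse liver microsomes run under combined phase I oxidation and phase II glucuronide conjugation; half-life reported in minutes.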

Cytochrome P450 3A4 [11] = molecular target: T5, Cytochrome P450 3A4 (Homo sapiens, UniProt P08684); test: Inhibition of human CYP3A4; assay type: ADME
Cytochrome P450 3A4 [12] = molecular target: T5, Cytochrome P450 3A4; test: Inhibition of human CYP3A4 at >100 uM; assay type: ADME
[13] = molecular target: Nitric oxide synthase, inducible (Homo sapiens, UniProt P35228); test: Inhibition of human iNOS expressed in HEK293 cells assessed as inhibition of nitric oxide production after 18 hrs using 2,3-diaminonaphthalene by fluorescence assay; assay type: cell-based
Procedure, shortened: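 HEK293 cells grown to ~70% confluence in DMEM/10% FBS with pen/strep, transiently transfected with 10 μg human or murine iNOS plasmid plus Fugene 6 for 4 h at 37 °C, 10% CO2. Cells replated at 5e5 cells/mL and dosed with compound at once; 1400W (100 μM final) as positive control. After 18 h, DAN (10 μg/mL final) in HCl (0.1 N final) added for 20 min at room temperature. Fluorescence read after NaOH (0.12 N final).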

[14] = molecular target: T6, Voltage-gated inwardly rectifying potassium channel KCNH2 (Homo sapiens, UniProt Q12809); test: Inhibition of human ERG by patch clamp assay
[15] = molecular target: T6, Voltage-gated inwardly rectifying potassium channel KCNH2; test: Inhibition of human ERG at >30 uM by patch clamp assay
Mus musculus [16] = test: Neurotoxicity in C57Bl/6j mouse assessed as inability to maintain equilibrium on rotarod up to 1000 mg/kg, po determined 1 to 3 hrs postdose by rotarod test; assay type: toxicity, organism-based; parameters: dose 1000 mg/kg, route oral; conditions: in vivo
Procedure, shortened: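 Male C57Bl/6j mice were acclimated to the rotarod at 4 rpm, then given two training sessions on an accelerating rod (4-40 rpm over 300 s). Only mice with latencies >60 s were kept. After oral dosing, latency to fall from the accelerating rod was recorded at 1, 2 and 3 h.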

Cytochrome P450 2C9 [17] = molecular target: T4, Cytochrome P450 2C9; test: Inhibition of human CYP2C9 at >60 uM; assay type: ADME
[18] = Half life in mouse at 10 mg/kg, po; assay type: ADME, organism-based; parameters: dose 10 mg/kg, route oral; conditions: in vivo
[19] = Oral bioavailability in mouse at 10 mg/kg; assay type: ADME, organism-based; conditions: in vivo
Cytochrome P450 1A2 [20] = molecular target: T2, Cytochrome P450 1A2; test: Inhibition of human CYP1A2 at >100uM; assay type: ADME
[21] = AUC in mouse at 3 mg/kg, iv and 10 mg/kg, po; assay type: ADME, organism-based; conditions: plasma
Cytochrome P450 3A4 [22] = molecular target: T5, Cytochrome P450 3A4; test: Inhibition of human CYP3A4 at >60 uM; assay type: ADME
[23] = Cmax in mouse 10 mg/kg, po; assay type: ADME, organism-based; parameters: dose 10 mg/kg, route oral; conditions: in vivo
Cytochrome P450 2C19 [24] = molecular target: T3, Cytochrome P450 2C19; test: Inhibition of human CYP2C19 at >60 uM; assay type: ADME
Mus musculus [25] = test: Inhibition of LPS-induced iNOS activation in BALB/c mouse assessed as plasma nitrate levels at 30 mg/kg administered via oral gavage before LPS challenge measured after 6 to 8 hrs using 2,3-diaminonaphthalene by fluorescence assay relative to control; assay type: functional; procedure, shortened: as §1
Homo sapiens [26] = organism: Homo sapiens; test: Ratio of IC50 for human eNOS to EC50 for human iNOS
Homo sapiens [27] = organism: Homo sapiens; test: Ratio of IC50 for human nNOS to EC50 for human iNOS

T4 sequence (P11712 whole entry): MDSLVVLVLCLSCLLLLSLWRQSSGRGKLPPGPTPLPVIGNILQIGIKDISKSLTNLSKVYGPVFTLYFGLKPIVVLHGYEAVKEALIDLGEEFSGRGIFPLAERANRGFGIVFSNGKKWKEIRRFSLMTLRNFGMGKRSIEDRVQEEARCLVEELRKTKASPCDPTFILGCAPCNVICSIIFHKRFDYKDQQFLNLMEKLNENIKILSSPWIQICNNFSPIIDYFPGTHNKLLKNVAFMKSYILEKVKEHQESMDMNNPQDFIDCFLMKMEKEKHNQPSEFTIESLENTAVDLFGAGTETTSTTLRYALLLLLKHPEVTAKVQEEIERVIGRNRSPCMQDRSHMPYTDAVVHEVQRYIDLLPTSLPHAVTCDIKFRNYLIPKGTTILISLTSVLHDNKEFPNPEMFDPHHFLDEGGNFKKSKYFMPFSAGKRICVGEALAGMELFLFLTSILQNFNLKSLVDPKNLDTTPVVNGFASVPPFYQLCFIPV
Nitric oxide synthase 1, sequence (P29475 whole entry): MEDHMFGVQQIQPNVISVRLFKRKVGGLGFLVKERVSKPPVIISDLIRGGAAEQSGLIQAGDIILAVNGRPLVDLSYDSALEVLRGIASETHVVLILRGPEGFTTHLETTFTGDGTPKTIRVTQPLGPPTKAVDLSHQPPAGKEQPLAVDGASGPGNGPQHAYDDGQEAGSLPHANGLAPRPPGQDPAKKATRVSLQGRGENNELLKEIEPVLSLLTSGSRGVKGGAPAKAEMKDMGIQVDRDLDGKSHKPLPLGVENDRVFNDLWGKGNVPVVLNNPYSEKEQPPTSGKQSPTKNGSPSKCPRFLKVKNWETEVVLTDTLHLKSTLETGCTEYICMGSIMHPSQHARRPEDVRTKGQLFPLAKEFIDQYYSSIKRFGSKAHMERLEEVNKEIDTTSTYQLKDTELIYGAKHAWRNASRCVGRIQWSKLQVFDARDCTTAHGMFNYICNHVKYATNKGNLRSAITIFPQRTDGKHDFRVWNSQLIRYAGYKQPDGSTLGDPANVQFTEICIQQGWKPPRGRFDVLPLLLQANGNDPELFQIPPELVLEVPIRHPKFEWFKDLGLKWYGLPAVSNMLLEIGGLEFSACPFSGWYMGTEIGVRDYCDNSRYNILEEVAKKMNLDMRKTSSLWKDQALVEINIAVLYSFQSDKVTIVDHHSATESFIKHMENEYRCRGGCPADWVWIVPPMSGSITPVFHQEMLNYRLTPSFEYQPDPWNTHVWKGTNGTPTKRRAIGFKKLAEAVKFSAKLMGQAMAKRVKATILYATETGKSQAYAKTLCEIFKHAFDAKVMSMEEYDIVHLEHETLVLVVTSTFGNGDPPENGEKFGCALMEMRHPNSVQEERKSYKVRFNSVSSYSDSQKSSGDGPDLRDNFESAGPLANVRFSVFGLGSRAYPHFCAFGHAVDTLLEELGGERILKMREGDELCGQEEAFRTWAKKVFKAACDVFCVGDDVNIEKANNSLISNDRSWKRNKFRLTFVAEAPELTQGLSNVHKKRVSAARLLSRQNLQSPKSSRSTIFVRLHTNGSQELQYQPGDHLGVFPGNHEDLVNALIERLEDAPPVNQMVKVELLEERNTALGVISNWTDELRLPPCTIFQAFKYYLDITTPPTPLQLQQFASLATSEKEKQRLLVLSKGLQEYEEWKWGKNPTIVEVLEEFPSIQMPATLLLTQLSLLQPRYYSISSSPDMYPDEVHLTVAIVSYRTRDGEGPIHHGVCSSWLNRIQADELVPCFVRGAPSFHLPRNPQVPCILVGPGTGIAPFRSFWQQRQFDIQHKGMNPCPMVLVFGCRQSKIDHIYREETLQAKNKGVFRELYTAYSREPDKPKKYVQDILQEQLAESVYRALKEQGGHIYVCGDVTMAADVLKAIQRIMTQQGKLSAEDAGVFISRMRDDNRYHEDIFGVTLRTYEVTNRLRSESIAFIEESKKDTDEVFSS
T1 sequence (P10635 whole entry): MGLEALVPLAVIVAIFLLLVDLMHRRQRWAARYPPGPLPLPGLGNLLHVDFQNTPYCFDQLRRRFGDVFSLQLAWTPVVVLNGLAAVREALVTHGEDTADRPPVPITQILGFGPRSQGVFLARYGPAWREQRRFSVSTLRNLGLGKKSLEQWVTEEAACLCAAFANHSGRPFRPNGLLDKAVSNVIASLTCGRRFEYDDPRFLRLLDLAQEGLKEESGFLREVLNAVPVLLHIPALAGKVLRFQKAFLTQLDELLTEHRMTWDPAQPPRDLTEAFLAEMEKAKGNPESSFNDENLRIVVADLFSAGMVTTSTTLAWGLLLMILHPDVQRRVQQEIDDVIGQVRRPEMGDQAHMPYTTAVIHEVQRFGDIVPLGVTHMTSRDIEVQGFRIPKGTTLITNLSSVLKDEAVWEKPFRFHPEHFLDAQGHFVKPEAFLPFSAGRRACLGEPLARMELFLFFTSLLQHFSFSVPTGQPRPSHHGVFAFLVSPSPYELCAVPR
T5 sequence (P08684 whole entry): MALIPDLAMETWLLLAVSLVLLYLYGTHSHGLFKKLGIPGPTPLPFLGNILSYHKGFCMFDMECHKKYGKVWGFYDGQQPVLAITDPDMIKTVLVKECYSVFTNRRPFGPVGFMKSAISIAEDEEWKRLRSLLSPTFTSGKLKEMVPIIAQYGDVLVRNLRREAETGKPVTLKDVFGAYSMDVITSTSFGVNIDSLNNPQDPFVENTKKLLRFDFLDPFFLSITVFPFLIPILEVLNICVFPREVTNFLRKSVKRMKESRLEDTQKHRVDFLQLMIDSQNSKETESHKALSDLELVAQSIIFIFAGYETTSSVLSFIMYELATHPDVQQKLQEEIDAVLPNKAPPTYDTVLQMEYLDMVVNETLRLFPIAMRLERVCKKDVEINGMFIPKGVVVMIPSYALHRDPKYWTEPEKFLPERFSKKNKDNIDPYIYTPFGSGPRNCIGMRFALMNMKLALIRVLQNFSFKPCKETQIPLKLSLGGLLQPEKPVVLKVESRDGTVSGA
T6 sequence (Q12809 whole entry): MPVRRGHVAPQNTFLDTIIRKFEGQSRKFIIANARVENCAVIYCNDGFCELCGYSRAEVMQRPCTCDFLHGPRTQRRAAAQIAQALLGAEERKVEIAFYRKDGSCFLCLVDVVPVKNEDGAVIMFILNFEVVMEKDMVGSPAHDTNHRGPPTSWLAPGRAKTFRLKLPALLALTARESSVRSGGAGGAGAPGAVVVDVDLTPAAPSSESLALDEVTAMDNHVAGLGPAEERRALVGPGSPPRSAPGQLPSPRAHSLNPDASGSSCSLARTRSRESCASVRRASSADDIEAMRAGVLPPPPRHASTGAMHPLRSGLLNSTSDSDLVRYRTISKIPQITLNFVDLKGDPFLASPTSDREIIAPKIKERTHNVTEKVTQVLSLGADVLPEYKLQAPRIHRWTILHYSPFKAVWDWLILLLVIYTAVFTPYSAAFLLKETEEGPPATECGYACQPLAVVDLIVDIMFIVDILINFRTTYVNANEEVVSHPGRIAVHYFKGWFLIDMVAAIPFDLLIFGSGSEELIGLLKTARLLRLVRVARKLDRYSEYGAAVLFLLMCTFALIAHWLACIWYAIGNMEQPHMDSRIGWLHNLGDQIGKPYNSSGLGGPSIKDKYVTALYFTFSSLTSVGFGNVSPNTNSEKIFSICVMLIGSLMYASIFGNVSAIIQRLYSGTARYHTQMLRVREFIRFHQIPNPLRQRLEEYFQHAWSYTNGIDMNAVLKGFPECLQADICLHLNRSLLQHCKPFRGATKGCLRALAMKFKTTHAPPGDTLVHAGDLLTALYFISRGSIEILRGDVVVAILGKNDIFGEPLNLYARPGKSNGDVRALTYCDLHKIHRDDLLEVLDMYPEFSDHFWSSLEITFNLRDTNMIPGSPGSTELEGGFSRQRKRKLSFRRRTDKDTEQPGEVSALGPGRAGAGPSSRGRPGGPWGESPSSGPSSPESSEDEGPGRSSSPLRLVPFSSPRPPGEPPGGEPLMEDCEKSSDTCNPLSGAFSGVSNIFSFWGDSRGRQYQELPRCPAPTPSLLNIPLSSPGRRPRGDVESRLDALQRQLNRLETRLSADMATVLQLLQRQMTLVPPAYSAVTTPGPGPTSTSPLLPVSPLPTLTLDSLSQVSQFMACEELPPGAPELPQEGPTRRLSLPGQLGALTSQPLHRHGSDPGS
T3 sequence (P33261 whole entry): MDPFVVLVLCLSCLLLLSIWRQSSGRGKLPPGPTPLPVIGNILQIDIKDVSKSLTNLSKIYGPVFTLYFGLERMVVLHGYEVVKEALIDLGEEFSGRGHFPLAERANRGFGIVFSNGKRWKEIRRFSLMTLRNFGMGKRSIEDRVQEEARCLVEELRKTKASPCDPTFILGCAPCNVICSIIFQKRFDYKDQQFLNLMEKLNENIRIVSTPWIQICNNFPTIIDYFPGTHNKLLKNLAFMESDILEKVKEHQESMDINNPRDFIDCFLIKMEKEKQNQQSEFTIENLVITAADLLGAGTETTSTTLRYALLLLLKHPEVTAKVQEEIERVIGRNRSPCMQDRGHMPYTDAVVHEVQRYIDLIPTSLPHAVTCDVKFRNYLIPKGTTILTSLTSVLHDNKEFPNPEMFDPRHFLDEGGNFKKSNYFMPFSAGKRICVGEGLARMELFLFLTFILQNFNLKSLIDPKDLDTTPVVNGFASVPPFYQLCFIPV

| Structure (SMILES) | pEC50 (Cytochrome P450 2D6 [1]) | half-life [2] [h] | ED50 (Mus musculus [3]) [mg/kg] | pEC50 (Cytochrome P450 1A2 [4]) | Cmax [5] [ng/mL] | pEC50 (Nitric oxide synthase 1) | inhibition (INH) (Cytochrome P450 2D6 [6]) [%] | pEC50 (Cytochrome P450 2C9 [9]) | Vd [10] [L/kg] | t1/2 (Liver) [h] | pEC50 (Cytochrome P450 3A4 [11]) | pEC50 [13] | pEC50 [14] | inhibition (INH) [15] [%] | inhibition (INH) (Cytochrome P450 2C9 [17]) [%] | half-life [18] [h] | bioavailability [19] [%] | inhibition (INH) (Cytochrome P450 1A2 [20]) [%] | AUC [21] [ng·h/mL] | inhibition (INH) (Cytochrome P450 3A4 [22]) [%] | further results |
| --- | --- | --- | --- | --- | --- | --- | --- | --- | --- | --- | --- | --- | --- | --- | --- | --- | --- | --- | --- | --- | --- |
| O=c1cc(Cn2c(C3CCC3)nc3nccnc32)c2ccc(F)c(F)c2[nH]1 | < 4.00 | 2.1 | 1 | < 4.00 | 15000 | 6.52 | < 50 | < 4.22 | 0.39 | > 2 | < 4.00 | 7.04 | < 4.52 | < 50 | < 50 | 2.3 | 62 | < 50 |  |  | inhibition (INH) (Cytochrome P450 2C19 [7]): < 50%; ED50 (Mus musculus [8]): 13 mg/kg; Drug uptake (Brain): 2%; inhibition (INH) (Cytochrome P450 3A4 [12]): < 50%; Activity (Mus musculus [16]): Non-toxic |
| O=c1cc(Cn2c(C3CC(F)(F)C3)nc3nccnc32)c2cccc(F)c2[nH]1 | < 4.00 | 4 | 3 | 4.46 | 8800 | 5.52 | < 50 | 4.66 | 0.67 | > 2 | 4.64 | 6.66 |  |  |  | 2.3 | 55 |  | 15000 |  |  |
| O=c1cc(Cn2c(C3CCC3)nc3nccnc32)c2cccc(F)c2[nH]1 | < 4.00 | 1.3 | 1.5 | < 4.00 |  | 5.34 | < 50 | < 4.22 | 0.47 | > 2 | < 4.22 | 6.72 |  |  | < 50 | 3.1 | 91 | < 50 | 25000 | < 50 | Cmax [23]: 15000 ng/mL; inhibition (INH) (Cytochrome P450 2C19 [24]): < 50% |
| CC(C)Cc1nc2ccccc2n1Cc1cc(=O)[nH]c2c(F)c(F)ccc12 |  | 1.7 |  |  | 8700 | 6.16 |  |  | 1.1 | 1.83 |  | 6.42 |  |  |  | 5.2 | 81 |  | 13300 |  | inhibition in vivo at 30 mg/kg (Mus musculus [25]): 85%; Ratio EC50 (Homo sapiens [26]): > 263; Ratio EC50 (Homo sapiens [27]): 1.8 |
| CC(C)Cc1nc2nccnc2n1Cc1cc(=O)[nH]c2c(F)c(F)ccc12 | < 4.00 | 6 | 0.5 | < 4.00 |  | 6.52 | < 50 | 4.54 | 6.8 | 0.783 | < 4.22 | 7.06 | < 4.52 | < 50 |  | 1.8 | 39 | < 50 | 11000 | < 50 | Cmax [23]: 3700 ng/mL; inhibition (INH) (Cytochrome P450 2C19 [24]): < 50% |
